The text below walks through data of ChEMBL document CHEMBL3120077, “Synthesis, structure-activity relationship of iodinated-4-aryloxymethyl-coumarins as potential anti-cancer and anti-mycobacterial agents” (Eur J Med Chem, 2014).

SMILES strings stand for the structures. Values after ≈ are worked out from the molar mass of the structure shown. Some results are limits rather than exact numbers.

Holding throughout (type): functional
Assay [1] concerns Mycobacterium tuberculosis. Kind of assay: Antimicrobial activity against Mycobacterium tuberculosis. An outline of the steps:
(§1)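 M. tuberculosis H37Rv was tested in Middlebrook 7H9 broth in a microplate Alamar Blue assay. Compounds were serially diluted on the plate to final concentrations of 100–0.2 µg/mL. Sealed plates were incubated at 37 °C for 5 days. A fresh 1:1 mix of Alamar Blue and 10% Tween 80 was then added, followed by 24 h more incubation. Blue wells were scored as no growth, pink as growth.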

Assay [2] relates to Mycolicibacterium phlei. Kind of assay: Antimicrobial activity against Mycobacterium phlei after 5 days by microplate Alamar Blue assay. To be noted: 120 h. An outline of the steps: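 Microplate Alamar Blue assay (MABA) in Middlebrook 7H9 broth, compounds serially diluted on plate to final 100–0.2 µg/mL. Plates sealed and incubated 37 °C for 5 days, then 1:1 Alamar Blue/10% Tween 80 added and incubated 24 h more. Blue scored as no growth, pink as growth.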

In assay [3] the test system is Mycobacterium tuberculosis. Kind of assay: Antimicrobial activity against Mycobacterium tuberculosis H37Rv after 5 days by microplate Alamar Blue assay. Particulars: 120 h. An outline of the steps: as §1
Background: Resazurin is reduced to fluorescent resorufin, in cell work by metabolically active cells.

For assay [4], the system named is A549. Kind of assay: Cytotoxicity against human A549 cells after 24 hrs by MTT assay. The procedure, abridged:
(§2)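 Cells seeded at 2×10^4/well, incubated overnight, then exposed 24 h to test concentrations. MTT (5 mg/mL stock) added, 3 h at 37 °C; formazan dissolved in DMSO, absorbance 570 nm. Percent viability inhibition relative to untreated control; IC50 from linear regression of the dose-response line.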

Assay [5] in a line: Cytotoxicity against human MDA-MB cells after 24 hrs by MTT assay. An outline of the steps: as §2
In assay [6] the test system is Mycobacterium tuberculosis. Nature of the assay: Antimicrobial activity against Mycobacterium tuberculosis ATCC 27294 by microplate Alamar Blue assay. The procedure, abridged:
as §1

In turn, `Cc1cc(=O)oc2cc(OCc3cn(Cc4cc(=O)oc5ccc6ccccc6c45)nn3)ccc12` came in with an MIC in assay [1] of 6.25 µg/mL (≈ 13.4 µM).

Turning to `COc1ccc2oc(=O)cc(COc3ccccc3I)c2c1`, the MIC in assay [2] was determined as 50 µg/mL (≈ 122 µM); in assay [3] it was 12.5 µg/mL (≈ 30.6 µM); in assay [4] it was 25 µg/mL (≈ 61.2 µM); in assay [5], 25 µg/mL (≈ 61.2 µM).

For the compound `O=c1cc(COc2ccc(I)cc2)c2cc(Cl)ccc2o1`, the MIC was 3.12 µg/mL (≈ 7.57 µM) in assay [2], 1.56 µg/mL (≈ 3.78 µM) in assay [3], 3.12 µg/mL (≈ 7.57 µM) in assay [4] and 1.56 µg/mL (≈ 3.78 µM) in assay [5].

`O=c1cc(COc2ccc(I)cc2)c2cc(Br)ccc2o1`: the MIC in assay [2] was determined as 6.25 µg/mL (≈ 13.7 µM); in assay [3], 6.25 µg/mL (≈ 13.7 µM); in assay [4], 3.12 µg/mL (≈ 6.84 µM); in assay [5] it was 3.12 µg/mL (≈ 6.84 µM).

As for `Cc1ccc2c(COc3ccccc3I)cc(=O)oc2c1`, the MIC was more than 100 µg/mL in assay [2], 12.5 µg/mL (≈ 31.9 µM) in assay [3], 50 µg/mL (≈ 127 µM) in assay [4] and 12.5 µg/mL (≈ 31.9 µM) in assay [5].

On to `O=c1cc(COc2ccccc2I)c2cc(Br)ccc2o1`, for which the MIC in assay [2] came to 50 µg/mL (≈ 109 µM); in assay [3] it was 6.25 µg/mL (≈ 13.7 µM); in assay [4], 12.5 µg/mL (≈ 27.3 µM); in assay [5] it was 12.5 µg/mL (≈ 27.3 µM).

As to `CN[C@@H]1[C@H](O[C@H]2[C@H](O[C@H]3[C@H](O)[C@@H](O)[C@H](N=C(N)N)[C@@H](O)[C@@H]3N=C(N)N)O[C@@H](C)[C@]2(O)C=O)O[C@@H](CO)[C@H](O)[C@H]1O` [STREPTOMYCIN], the MIC in assay [2] and in assay [3] was 6.25 µg/mL (≈ 10.7 µM) each time.

Regarding `Cc1ccc2c(COc3cccc(I)c3)cc(=O)oc2c1C`, the MIC in assay [2], in assay [3], in assay [4] and in assay [5] was 25 µg/mL (≈ 61.5 µM) each time.

For `O=c1cc(COc2ccc(I)cc2)c2ccc(Cl)cc2o1`, the MIC stood at 3.12 µg/mL (≈ 7.57 µM) in assay [2], 1.56 µg/mL (≈ 3.78 µM) in assay [3], 3.12 µg/mL (≈ 7.57 µM) in assay [4] and 1.56 µg/mL (≈ 3.78 µM) in assay [5].

On to `O=c1cc(COc2cccc(I)c2)c2ccc(Cl)cc2o1`, for which the MIC in assay [2] stood at 6.25 µg/mL (≈ 15.1 µM); in assay [3], 12.5 µg/mL (≈ 30.3 µM); in assay [4], 6.25 µg/mL (≈ 15.1 µM); in assay [5], 6.25 µg/mL (≈ 15.1 µM).

With `Cc1cc(=O)oc2cc(OCc3cn(Cc4cc(=O)oc5ccc(Cl)cc45)nn3)ccc12`, the MIC in assay [1] is 6.25 µg/mL (≈ 13.9 µM).

On to `O=c1cc(COc2cccc(I)c2)c2cc(Br)ccc2o1`, for which the MIC in assay [2] is 6.25 µg/mL (≈ 13.7 µM); in assay [3], 12.5 µg/mL (≈ 27.3 µM); in assay [4], 6.25 µg/mL (≈ 13.7 µM); in assay [5] it was 6.25 µg/mL (≈ 13.7 µM).

For `O=c1cc(COc2cccc(I)c2)c2c(ccc3ccccc32)o1`, the MIC in assay [2] worked out at 25 µg/mL (≈ 58.4 µM); in assay [3], 25 µg/mL (≈ 58.4 µM); in assay [4], 12.5 µg/mL (≈ 29.2 µM); in assay [5] it was 50 µg/mL (≈ 117 µM).

On to `O=c1cc(COc2cccc(I)c2)c2ccc3ccccc3c2o1`, for which the MIC in assay [2] amounted to 25 µg/mL (≈ 58.4 µM); in assay [3], 25 µg/mL (≈ 58.4 µM); in assay [4], 12.5 µg/mL (≈ 29.2 µM); in assay [5] it was 50 µg/mL (≈ 117 µM).

In the case of `Cc1ccc2oc(=O)cc(COc3ccc(I)cc3)c2c1`, the MIC in assay [2], in assay [3], in assay [4] and in assay [5] was 12.5 µg/mL (≈ 31.9 µM) throughout.

Turning to `NC(=O)c1cnccn1` [PYRAZINAMIDE], the MIC in assay [2] and in assay [3] was 3.12 µg/mL (≈ 25.4 µM) throughout.

For the compound `COc1ccc2c(COc3ccccc3I)cc(=O)oc2c1`, the MIC in assay [2] stood at 50 µg/mL (≈ 122 µM); in assay [3], 12.5 µg/mL (≈ 30.6 µM); in assay [4], 25 µg/mL (≈ 61.2 µM); in assay [5], 25 µg/mL (≈ 61.2 µM).

As to `COc1ccc2c(COc3cccc(I)c3)cc(=O)oc2c1`, the MIC in assay [2] worked out at 50 µg/mL (≈ 122 µM); in assay [3], 25 µg/mL (≈ 61.2 µM); in assay [4] it was 12.5 µg/mL (≈ 30.6 µM); in assay [5], 50 µg/mL (≈ 122 µM).

With `O=C(Cc1cc(=O)oc2cc(O)ccc12)N/N=C/c1cccc([N+](=O)[O-])c1`, the MIC in assay [6] was determined as 6.25 µg/mL (≈ 17 µM).

With `O=c1cc(COc2cccc(I)c2)c2cc(Cl)ccc2o1`, the MIC came to 6.25 µg/mL (≈ 15.1 µM) in assay [2], 12.5 µg/mL (≈ 30.3 µM) in assay [3], 6.25 µg/mL (≈ 15.1 µM) in assay [4] and 6.25 µg/mL (≈ 15.1 µM) in assay [5].

In the case of `COc1ccc2oc(=O)cc(COc3cccc(I)c3)c2c1`, the MIC in assay [2] turned out to be 50 µg/mL (≈ 122 µM); in assay [3] it was 25 µg/mL (≈ 61.2 µM); in assay [4] it was 12.5 µg/mL (≈ 30.6 µM); in assay [5] it was 50 µg/mL (≈ 122 µM).

Turning to `O=c1cc(COc2ccc(I)cc2)c2ccc3ccccc3c2o1`, the MIC was 25 µg/mL (≈ 58.4 µM) in assay [2], 25 µg/mL (≈ 58.4 µM) in assay [3], 6.25 µg/mL (≈ 14.6 µM) in assay [4] and 25 µg/mL (≈ 58.4 µM) in assay [5].

With `Cc1ccc2c(COc3ccc(I)cc3)cc(=O)oc2c1C`, the MIC in assay [2], in assay [3], in assay [4] and in assay [5] was 12.5 µg/mL (≈ 30.8 µM) each time.

`O=C(N/N=C/c1cccc(O)c1)c1cc2ccccc2oc1=O` displayed an MIC in assay [1] of 50 µg/mL (≈ 162 µM).

In the case of `Cc1ccc2oc(=O)cc(COc3cccc(I)c3)c2c1`, the MIC was determined as 12.5 µg/mL (≈ 31.9 µM) in assay [2], 25 µg/mL (≈ 63.7 µM) in assay [3], 25 µg/mL (≈ 63.7 µM) in assay [4] and 25 µg/mL (≈ 63.7 µM) in assay [5].

For the compound `Cc1cc(=O)oc2cc(OCc3cn(Cc4cc(=O)oc5cc(Cl)ccc45)nn3)ccc12`, the MIC in assay [1] is 6.25 µg/mL (≈ 13.9 µM).

Consider `COc1ccc2c(COc3ccc(I)cc3)cc(=O)oc2c1`, for which the MIC in assay [2] came to 12.5 µg/mL (≈ 30.6 µM); in assay [3] it was 25 µg/mL (≈ 61.2 µM); in assay [4] it was 6.25 µg/mL (≈ 15.3 µM); in assay [5], 25 µg/mL (≈ 61.2 µM).

`O=c1cc(COc2ccccc2I)c2ccc(Cl)cc2o1`: the MIC was determined as 25 µg/mL (≈ 60.6 µM) in assay [2], 6.25 µg/mL (≈ 15.1 µM) in assay [3], 12.5 µg/mL (≈ 30.3 µM) in assay [4] and 12.5 µg/mL (≈ 30.3 µM) in assay [5].

Turning to `O=c1cc(COc2ccccc2I)c2cc(Cl)ccc2o1`, the MIC was 25 µg/mL (≈ 60.6 µM) in assay [2], 6.25 µg/mL (≈ 15.1 µM) in assay [3], 12.5 µg/mL (≈ 30.3 µM) in assay [4] and 12.5 µg/mL (≈ 30.3 µM) in assay [5].

For `Cc1ccc2c(COc3ccccc3I)cc(=O)oc2c1C`, the MIC in assay [2] came to 50 µg/mL (≈ 123 µM); in assay [3], 25 µg/mL (≈ 61.5 µM); in assay [4], 50 µg/mL (≈ 123 µM); in assay [5] it was 25 µg/mL (≈ 61.5 µM).

With `COc1ccc2oc(=O)cc(COc3ccc(I)cc3)c2c1`, the MIC in assay [2] came out at 12.5 µg/mL (≈ 30.6 µM); in assay [3], 25 µg/mL (≈ 61.2 µM); in assay [4] it was 6.25 µg/mL (≈ 15.3 µM); in assay [5], 25 µg/mL (≈ 61.2 µM).

On to `Cc1ccc2oc(=O)cc(COc3ccccc3I)c2c1`, for which the MIC in assay [2] is more than 100 µg/mL; in assay [3], 12.5 µg/mL (≈ 31.9 µM); in assay [4], 50 µg/mL (≈ 127 µM); in assay [5] it was 12.5 µg/mL (≈ 31.9 µM).

Turning to `Cc1ccc2c(COc3ccc(I)cc3)cc(=O)oc2c1`, the MIC stood at 12.5 µg/mL (≈ 31.9 µM) in assay [2], 25 µg/mL (≈ 63.7 µM) in assay [3], 12.5 µg/mL (≈ 31.9 µM) in assay [4] and 12.5 µg/mL (≈ 31.9 µM) in assay [5].

`O=c1cc(COc2ccc(I)cc2)c2c(ccc3ccccc32)o1`: the MIC in assay [2] was determined as 25 µg/mL (≈ 58.4 µM); in assay [3] it was 25 µg/mL (≈ 58.4 µM); in assay [4], 6.25 µg/mL (≈ 14.6 µM); in assay [5] it was 25 µg/mL (≈ 58.4 µM).

For the compound `Cc1ccc2c(COc3cccc(I)c3)cc(=O)oc2c1`, the MIC stood at 12.5 µg/mL (≈ 31.9 µM) in assay [2], 25 µg/mL (≈ 63.7 µM) in assay [3], 25 µg/mL (≈ 63.7 µM) in assay [4] and 25 µg/mL (≈ 63.7 µM) in assay [5].

For the compound `O=c1cc(COc2ccccc2I)c2ccc3ccccc3c2o1`, the MIC came out at 50 µg/mL (≈ 117 µM) in assay [2], 50 µg/mL (≈ 117 µM) in assay [3], 25 µg/mL (≈ 58.4 µM) in assay [4] and 25 µg/mL (≈ 58.4 µM) in assay [5].

For `O=c1cc(COc2ccccc2I)c2c(ccc3ccccc32)o1`, the MIC is 50 µg/mL (≈ 117 µM) in assay [2], 50 µg/mL (≈ 117 µM) in assay [3], 25 µg/mL (≈ 58.4 µM) in assay [4] and 25 µg/mL (≈ 58.4 µM) in assay [5].
